In data set [1] the test system is SK-MES-1. Kind of data set: Cytotoxicity against human SK-MES-1 cells assessed as inhibition of cell proliferation measured after 72 hrs by CCK-8 assay. It is filed as functional, cell-based. The note with it: SK-MES-1, 72 h. The method, boiled down: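 Cells seeded at 2×10^3 per well and grown overnight in 10% FBS medium: HCT116 in McCoy's 5A, A549 and AGS in F-12K, SK-MES-1 in DMEM. Compounds added at varied concentrations with 0.1% DMSO control, 72 h at 37 °C. 10% CCK-8 for 2 h, then A450 read. Survival = (As−Ab)/(Ac−Ab)×100%. IC50 from curve fitting.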
(Formazan colour is commonly taken as a measure of viable cells.)

A short description of data set [2]: Cytotoxicity against human NCM460 cells assessed as inhibition of cell proliferation measured after 72 hrs by CCK-8 assay. In kind it is toxicity, cell-based. The method, boiled down: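 NCM460 normal colonic epithelial cells seeded at 2×10^3 cells/well and grown overnight in RPMI-1640 with 10% FBS. Compounds added at a range of concentrations, 0.1% DMSO as negative control, 72 h at 37 °C. Read-out by CCK-8 (10%, 2 h) at 450 nm. Survival = (As−Ab)/(Ac−Ab)×100%; IC50 taken as concentration giving 50% inhibition of proliferation.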

Data set [3] deals with HCT-116. Briefly: Inhibition of cell migration in human HCT-116 cells measured after 24 hrs by crystal violet staining based fluorescent inverted microscopic analysis. In kind it is functional. Conditions: dose 0.1-0.3 µM. The method, boiled down: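 Uncoated Transwell inserts were seeded with HCT116 cells (1×10^4) in the upper chamber, with complete medium below. Treated 24 h at 37 °C, 5% CO2, with 0.1, 0.2 or 0.3 μM or 0.1% DMSO. Fixed with 4% paraformaldehyde, stained with 0.1% crystal violet, migrated cells imaged and counted. At least three replicates.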

In data set [4] the target is Tubulin (Homo sapiens) (UniProt P68371+Q9H4B7+P0DPH7+P68366+Q13509+Q71U36+P04350+Q3ZCM7+P07437+P68363+Q9BQE3+Q6PEY2+Q13885+Q9BVA1+Q9BUF5). Kind of data set: Inhibition of tubulin polymerization in human HCT-116 cells measured after 48 hrs by immunofluorescent staining based analysis. In kind it is cell-based. Conditions: dose 0.1-0.3 µM. The method, boiled down:
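HCT116 cells (1×10^5/well suspension) settled on glass slides overnight at 37 °C, 5% CO2. Treated 48 h with 0.1, 0.2 or 0.3 μM, or 0.1% DMSO. Fixed in 4% paraformaldehyde, permeabilised with 0.5% Triton X-100, blocked. Anti-α-tubulin (1:4000) at 4 °C overnight, then Alexa488 anti-mouse IgG 1 h. DAPI mount, confocal imaging.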

In data set [5] the test system is HCT-116. Briefly: Induction of cell cycle arrest in human HCT-116 cells assessed as accumulation of cells at G0/G1 phase at 0.1 uM measured after 24 hrs by PI/RNase staining based flow cytometry analysis (reference value: 32.88%). In kind it is functional. In general terms: A flow cytometer gives signals particle by particle.
Data set [6] deals with HCT-116. Briefly: Induction of cell cycle arrest in human HCT-116 cells assessed as accumulation of cells at S phase at 0.1 uM measured after 24 hrs by PI/RNase staining based flow cytometry analysis (reference value: 38.29%). In kind it is functional.
Data set [7] has as its system HCT-116. Kind of data set: Induction of cell cycle arrest in human HCT-116 cells assessed as accumulation of cells at G0/G1 phase at 0.2 uM measured after 24 hrs by PI/RNase staining based flow cytometry analysis (reference value: 32.88%). In kind it is functional.
Data set [8] relates to HCT-116. Briefly: Induction of cell cycle arrest in human HCT-116 cells assessed as accumulation of cells at G2/M phase at 0.2 uM measured after 24 hrs by PI/RNase staining based flow cytometry analysis (reference value: 28.83%). In kind it is functional.
Data set [9] relates to HCT-116. Kind of data set: Induction of cell cycle arrest in human HCT-116 cells assessed as accumulation of cells at S phase at 0.3 uM measured after 24 hrs by PI/RNase staining based flow cytometry analysis (reference value: 38.29%). It is filed as functional.
The test system of data set [10] is HCT-116. Kind of data set: Induction of cell cycle arrest at G2/M phase in human HCT-116 cells assessed as reduction in Cdc-2 protein expression measured after 48 hrs by Western blot analysis. In kind it is functional, cell-based. Conditions: dose 0.1-0.3 µM. The method, boiled down:
(§1)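 HCT116 cells given 0.1, 0.2 or 0.3 μM for 48 h, with 0.1% DMSO control. Lysates run on SDS-PAGE and blotted to PVDF. Probed with anti-Cdc2 and anti-Cyclin B1 (1:1000), β-actin as loading control, HRP secondary, and chemiluminescence. Band quantities expressed relative to control set to 1. Three independent experiments.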
For orientation: Immunoblotting shows a protein as a band on a membrane.

Data set [11] concerns HCT-116. Kind of data set: Induction of cell cycle arrest at G2/M phase in human HCT-116 cells assessed as reduction in Cyclin B1 protein expression measured after 48 hrs by Western blot analysis. Conditions: dose 0.1-0.3 µM. In kind it is functional, cell-based. In outline:
as §1

Data set [12] relates to A549. Kind of data set: Induction of cell cycle arrest in human A549 cells assessed as accumulation of cells at G0/G1 phase at 0.1 uM measured after 24 hrs by PI/RNase staining based analysis (reference value: 41.91%). It is filed as functional.
Data set [13] concerns A549. Kind of data set: Induction of cell cycle arrest in human A549 cells assessed as accumulation of cells at G0/G1 phase at 0.2 uM measured after 24 hrs by PI/RNase staining based analysis (reference value: 41.91%). It is filed as functional.
Data set [14] concerns A549. Kind of data set: Induction of apoptosis in human A549 cells assessed as live cells at 0.1 uM measured after 24 hrs by Annexin V-APC/PI staining based flow cytometry analysis (reference value: 96.91%). In kind it is functional.
The subject of data set [15] is A549. Kind of data set: Induction of apoptosis in human A549 cells assessed as late apoptotic cells at 0.1 uM measured after 24 hrs by Annexin V-APC/PI staining based flow cytometry analysis (reference value: 0.86%). It is filed as functional.
Data set [16] relates to A549. Kind of data set: Induction of apoptosis in human A549 cells assessed as live cells at 0.2 uM measured after 24 hrs by Annexin V-APC/PI staining based flow cytometry analysis (reference value: 96.91%). In kind it is functional.
Data set [17] deals with A549. Briefly: Induction of apoptosis in human A549 cells assessed as live cells at 0.3 uM measured after 24 hrs by Annexin V-APC/PI staining based flow cytometry analysis (reference value: 96.91%). In kind it is functional.
Data set [18] has as its system A549. Briefly: Induction of apoptosis in human A549 cells assessed as dead cells at 0.3 uM measured after 24 hrs by Annexin V-APC/PI staining based flow cytometry analysis (reference value: 0.50%). In kind it is functional.
Data set [19] deals with HCT-116. Kind of data set: Antitumor activity against human HCT-116 cells xenografted in female BALB/c nude mouse assessed as tumor growth inhibition at 40 mg/kg, ip administered every 2 days for 20 days by vernier caliper relative to control. The note with it: HCT-116, 480 h, time 20 day, read-out: TGI. In kind it is functional. The method, boiled down:
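HCT116 cells (5×10^7/0.2 mL/mouse) injected subcutaneously beside the right forelimb of 5-week-old female BALB/c nude mice. At 100 mm³ tumour volume, mice randomised by weight and tumour size into four groups of ten. Saline vehicle control ip. Dosing for 20 days, then euthanasia and tumour weighing. Caliper diameters used; volume = W²×L/2.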

Data set [20] in a line: Toxicity in female BALB/c nude mouse xenografted with human HCT-116 cells assessed as adverse effects at 20 to 40 mg/kg, ip administered every 2 days for 20 days. In kind it is organism-based. Conditions: in vivo, 480 h, dose 20-40 mg/kg, time 20 day. The method, boiled down: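 Female BALB/c nude mice, 5 weeks old, bearing subcutaneous HCT116 xenografts (started at 100 mm³), randomised into groups of ten. Saline-injected ip controls. Body weight monitored throughout the 20-day intraperitoneal treatment.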

For the compound `COc1ccc(/C=C(/C(=O)N2CCN(c3ccc(C)cc3)CC2)c2cc(OC)c(OC)c(OC)c2)cc1O`, in [1], the IC50 (as a rule, the point on the concentration scale where inhibition reaches its midpoint) amounted to 423 nM. The IC50 at 72 h in data set [2] worked out at 1090 nM. For the same compound, the inhibition result in [3] and in data set [4] was “Dose-Dependent Effect” each time. For the same compound, the Activity in [5] is 34.26%; in [6], 31.95%; in data set [7], 34.17%; in data set [8], 44.67%; in data set [9], 6.31%; in data set [10] it was “Dose-Dependent Effect”. Also, the Activity result in data set [11] was “Dose-Dependent Effect”; in data set [12], 69.3%; in data set [13], 77.73%; in data set [14], 86.04%; in [15] it was 2.78%; in [16], 76.79%. In addition, the figures for the Activity in [17], in data set [18] and in data set [20] were 68.79%, 1.25% and “Non-Toxic”, respectively. The inhibition in vivo at 40 mg/kg in data set [19] came out at 12.7%.

Source of the values: ChEMBL document CHEMBL5500387, “Design, synthesis of combretastatin A-4 piperazine derivatives as potential antitumor agents by inhibiting tubulin polymerization and inducing autophagy in HCT116 cells” (Eur J Med Chem, 2024).
